Calls of active or inactive are those of the source. The calls are words filed in the database; no cut-off is given here.
Assays:
[1] = system: Human immunodeficiency virus 1; assay: Resistance factor, ratio of EC50 for multidrug-resistant HIV1 106-PR infected in HEK293T cells to wildtype HIV1 infected in HEK293T cells; format: functional, HEK-293T
Outline: (§1)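 Resistance factor = EC50 against mutant virus (106-PR or 695-RT) divided by EC50 against wild-type; EC50s from 4-day HEK293T-transfection/HeLa-SxR5 co-culture with β-galactosidase read-out (405 nm), normalized to plate controls, curve-fitted.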

[2] = system: Human immunodeficiency virus 1; assay: Antiviral activity against multidrug-resistant HIV1 106-PR infected in HEK293T cells assessed as inhibition of viral replication after 4 days by beta-galactosidase reporter gene assay; format: functional, organism-based; details: Human immunodeficiency virus 1, 106-PR, HEK-293T, 96 h
Outline: (§2)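 HEK293T transfected with proviral DNA (wild-type NL4-3 CXCR4-tropic or NL-AD87 CCR5-tropic, or multiresistant 106-PR protease-inhibitor or 695-RT RT-inhibitor mutants), then co-cultured 4 days with HeLa-SxR5 reporter cells (CD4, CCR5, endogenous CXCR4, LTR-LacZ) plus test substance; DMEM/10% FBS, 37 °C, 7% CO2. β-galactosidase colorimetric read at 405 nm, normalized to plate controls; EC50 from fitted dose-response curves.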

PBMC [3] = assay: Upregulation of CD69 expression in PHA- and IL-2-stimulated human PBMC membranes at 20 nM after 48 hrs by flow cytometric analysis; format: functional, cell-based
Outline: (§3)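 Healthy-donor PBMCs at 1 × 10^6 cells/mL in RPMI/10% FBS, activated 48 h with PHA 2.5 μg/mL and IL-2 300 IU/mL, then treated 48 h with 20 nM compound or vehicle (0.25% DMSO, 100 IU/mL IL-2). Sampled at 0, 2, 5, 24, 48 h; stained 40 min at 4 °C with FITC anti-CXCR4 or anti-CCR5, or PE anti-CD69, plus isotype controls; flow cytometry, % cells expressing each receptor.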

PBMC [4] = assay: Down-regulation of CCR5 expression in PHA- and IL-2-stimulated human PBMC membranes at 20 nM after 48 hrs by flow cytometric analysis; format: functional, cell-based; outline: as §3
[5] = system: Human immunodeficiency virus 1; assay: Antiviral activity against multidrug-resistant HIV1 695-RT infected in HEK293T cells assessed as inhibition of viral replication after 4 days by beta-galactosidase reporter gene assay; format: functional, organism-based; details: Human immunodeficiency virus 1, 695-RT, HEK-293T, 96 h; outline: as §2
PBMC [6] = assay: Down-regulation of CXCR4 expression in PHA- and IL-2-stimulated human PBMC membranes at 20 nM after 48 hrs by flow cytometric analysis; format: functional, cell-based; outline: as §3
[7] = system: Human immunodeficiency virus 1; assay: Antiviral activity against wild type Human immunodeficiency virus 1 NL4-3 pseudotyped with VSV envelope infected in human HeLa-SxR5 cells assessed as inhibition of viral replication after 3 days by beta-galactosidase assay; format: functional, organism-based
Outline: (§4)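 Pseudoparticles made by cotransfecting HEK293T with env-defective NL4-3 provirus plus plasmid for full-length NL4-3 Env or VSV envelope; supernatants harvested 2 days post-transfection, cleared by low-speed spin, used to transduce HeLa-SxR5 with or without compound at increasing concentrations; β-galactosidase activity measured 3 days later; means ± standard deviation.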

HEK-293T = assay: Cytotoxicity against human HEK293T cells after 4 days by Alamar blue assay; format: cell-based; details: 96 h
Outline: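 Same culture set-up as the anti-HIV assay (HEK293T with HeLa-SxR5, DMEM/10% FBS, 37 °C, 7% CO2) but with no proviral DNA transfected; viability read with AlamarBlue after 4 days.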

[8] = system: Human immunodeficiency virus 1; assay: Antiviral activity against CCR5-tropic HIV1 NL-AD87 infected in HEK293T cells assessed as inhibition of viral replication after 4 days by beta-galactosidase reporter gene assay; format: functional, organism-based; details: Human immunodeficiency virus 1, NL-AD87, HEK-293T, 96 h; outline: as §2
[9] = system: Human immunodeficiency virus 1; assay: Antiviral activity against CXCR4-tropic HIV1 NL4-3 infected in HEK293T cells assessed as inhibition of viral replication after 4 days by beta-galactosidase reporter gene assay; format: functional, organism-based; details: Human immunodeficiency virus 1, NL4-3, HEK-293T, 96 h; outline: as §2
[10] = system: Human immunodeficiency virus 1; assay: Resistance factor, ratio of EC50 for multidrug-resistant HIV1 695-RT infected in HEK293T cells to wildtype HIV1 infected in HEK293T cells; format: functional, HEK-293T; outline: as §1
[11] = system: Human immunodeficiency virus 1; assay: Antiviral activity against wild type Human immunodeficiency virus 1 NL4-3 pseudotyped with HIV envelope infected in human HeLa-SxR5 cells assessed as inhibition of viral replication after 3 days by beta-galactosidase assay; format: functional, organism-based; outline: as §4
[12] = system: Human immunodeficiency virus 1; assay: Antiviral activity against wild type Human immunodeficiency virus 1 NL4-3 pseudotyped with HIV envelope infected in human HeLa-SxR5 cells assessed as inhibition of viral replication at 65 nM after 3 days by beta-galactosidase assay; format: functional, organism-based
Outline: (§5)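 HEK293T cells cotransfected with an envelope-defective NL4-3-derived provirus plus a plasmid expressing full-length NL4-3 HIV envelope. Supernatants were harvested 2 days post-transfection, spun at low speed to clear debris, and used to transduce HeLa-SxR5 reporter cells (CD4/CCR5, endogenous CXCR4, HIV-LTR-LacZ) with or without compound. β-galactosidase was read colorimetrically at 405 nm 3 days later and normalised to positive and negative control wells as percent inhibition.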

[13] = system: Human immunodeficiency virus 1; assay: Antiviral activity against wild type Human immunodeficiency virus 1 NL4-3 pseudotyped with VSV envelope infected in human HeLa-SxR5 cells assessed as inhibition of viral replication at 65 nM after 3 days by beta-galactosidase assay; format: functional, organism-based; outline: as §4
[14] = system: Human immunodeficiency virus 1; assay: Antiviral activity against wild type Human immunodeficiency virus 1 NL4-3 pseudotyped with VSV envelope infected in human HeLa-SxR5 cells assessed as inhibition of viral replication at 300 nM after 3 days by beta-galactosidase assay; format: functional, organism-based; outline: as §4
[15] = system: Human immunodeficiency virus 1; assay: Antiviral activity against wild type Human immunodeficiency virus 1 NL4-3 pseudotyped with HIV envelope infected in human HeLa-SxR5 cells assessed as inhibition of viral replication at 300 nM after 3 days by beta-galactosidase assay; format: functional, organism-based; outline: as §5

Molecule | Ratio EC50 [1] | EC50 [2] [nM] | EC50 [5] [nM] | Activity (HEK-293T) | EC50 [8] [nM] | EC50 [9] [nM] | Ratio EC50 [10] | other results
COC(=O)N[C@H](C(=O)N[C@@H](Cc1ccccc1)[C@@H](O)CN(Cc1ccc(-c2ccccn2)cc1)NC(=O)[C@@H](NC(=O)OC)C(C)(C)C)C(C)(C)C [ATAZANAVIR] | 7 | 324 | – | – | – | – | – | –
C=C(C)[C@]12C[C@@H](C)[C@@]34O[C@](c5ccccc5)(O[C@@H]1[C@@H]3[C@@H]1O[C@]1(CO)[C@@H](O)[C@]1(O)C(=O)C(C)=C[C@H]14)O2 [DAPHNETOXIN] | 1 | 22 | 21 | Non-toxic | 26.7 | 16.2 | 1 | Activity (PBMC [3]): Active; Activity (PBMC [4]): Active; Activity (PBMC [6]): Active; inhibition [7]: Dose-dependent effect; inhibition [11]: Dose-dependent effect
CC(C)CN(C[C@@H](O)[C@H](Cc1ccccc1)NC(=O)O[C@H]1CO[C@H]2OCC[C@H]21)S(=O)(=O)c1ccc(N)cc1 [DARUNAVIR] | >300 | 13700 | – | – | – | – | – | –
O=C1Nc2ccc(Cl)cc2[C@@](C#CC2CC2)(C(F)(F)F)O1 [EFAVIRENZ] | – | – | 889 | – | – | – | 222 | inhibition [12]: Active; inhibition [13]: Active
C=C(C)[C@]12C[C@@H](C)[C@@]34O[C@](/C=C/C=C/CCCCC)(O[C@@H]1[C@@H]3[C@@H]1O[C@]1(CO)[C@@H](O)[C@]1(O)C(=O)C(C)=C[C@H]14)O2 [EXCOECARIA TOXIN] | – | – | – | Non-toxic | 1570 | 1080 | – | –
C=C(C)[C@@]12O[C@@]3(c4ccccc4)O[C@@H]1[C@@H]1[C@@H]4O[C@]4(CO)[C@@H](O)[C@]4(O)C(=O)C(C)=C[C@H]4[C@@]1(O3)[C@H](C)[C@H]2OC(=O)/C=C/c1ccccc1 [GNIDICIN] | – | – | – | Non-toxic | 17.6 | 8.6 | – | –
C=C(C)C12OC3(c4ccccc4)OC1[C@@H]1[C@@H]4O[C@]4(CO)[C@@H](O)[C@]4(O)C(=O)C(C)=C[C@H]4C1(O3)[C@H](C)[C@H]2OC(=O)/C=C/C=C/C=C/CCC (stereo not given in full) [GNIDITRIN] | – | – | – | Non-toxic | 133 | 74 | – | –
Nc1ccn([C@@H]2CS[C@H](CO)O2)c(=O)n1 [LAMIVUDINE] | – | – | > 20000 | – | – | – | >300 | –
Cc1cccc(C)c1OCC(=O)N[C@@H](Cc1ccccc1)[C@@H](O)C[C@H](Cc1ccccc1)NC(=O)[C@H](C(C)C)N1CCCNC1=O [LOPINAVIR] | 10 | 160 | – | – | – | – | – | –
CC(C)(C)NC(=O)[C@@H]1C[C@@H]2CCCC[C@@H]2CN1C[C@@H](O)[C@H](Cc1ccccc1)NC(=O)[C@H](CC(N)=O)NC(=O)c1ccc2ccccc2n1 [SAQUINAVIR] | 1 | 12 | – | – | – | – | – | –
Cc1cn([C@H]2C[C@H](N=[N+]=[N-])[C@@H](CO)O2)c(=O)[nH]c1=O [ZIDOVUDINE] | – | 6 | 200 | – | – | – | 11 | –
enfuvirtide | – | – | – | – | – | – | – | inhibition [14]: inactive; inhibition [15]: Active
